Data taken from ChEMBL document CHEMBL1127609, “Cyclic benzamides as mixed dopamine D2/serotonin 5-HT2 receptor antagonists: potential atypical antipsychotic agents” (J Med Chem, 1994).

Columns and labels:
Mus musculus [1] = assay: In vivo the ability to antagonize the apomorphine induced climbing response in mice; type: functional
How it was run: (§1)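 Male CD-1 mice (20–25 g) were acclimated ≥30 min in wire-mesh cages. Drug in 0.5% methyl cellulose or vehicle was given po 60 min before sc apomorphine HCl 5 mg/kg in 0.0001 N HCl, N = 6/dose group. Climbing and stereotypy were scored every 5 min for 30 min, starting at 5 min. The six scores were averaged and % antagonism taken versus controls. ED50 by Litchfield–Wilcoxon.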

[2] = target: Serotonin 2 (5-HT2) receptor (Rattus norvegicus, UniProt P30994+P08909+P14842); assay: In vitro binding affinity was measured on serotonergic 5-hydroxytryptamine 2 receptor by displacement of [3H]- ketanserin; type: protein assay
[3] = target: T1, 5-hydroxytryptamine receptor 1A (Rattus norvegicus, UniProt P19327); assay: In vitro binding affinity was measured on serotonergic 5-hydroxytryptamine 1A receptor by displacement of [3H]- tetralin
T1 sequence (P19327 whole entry): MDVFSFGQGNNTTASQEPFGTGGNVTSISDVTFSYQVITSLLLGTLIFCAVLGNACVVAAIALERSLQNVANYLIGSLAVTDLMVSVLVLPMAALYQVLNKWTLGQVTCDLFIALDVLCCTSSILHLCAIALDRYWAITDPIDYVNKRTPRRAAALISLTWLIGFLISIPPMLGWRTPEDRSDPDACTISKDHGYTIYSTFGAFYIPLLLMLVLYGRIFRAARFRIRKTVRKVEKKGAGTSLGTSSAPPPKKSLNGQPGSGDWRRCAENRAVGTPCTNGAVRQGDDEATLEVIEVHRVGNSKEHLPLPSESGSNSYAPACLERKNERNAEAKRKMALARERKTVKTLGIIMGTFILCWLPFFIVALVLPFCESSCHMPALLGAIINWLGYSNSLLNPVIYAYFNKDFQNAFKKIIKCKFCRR
How it was run: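 Rat hippocampus membranes from male Sprague-Dawley rats, homogenized in 50 mM Tris pH 7.7, preincubated 10 min at 37 °C. Final incubation buffer was 50 mM Tris, 4 mM CaCl2, 10 μM pargyline, 0.1% ascorbic acid, pH 7.4. [3H]-8-OH-DPAT at 0.3 nM final, 30 min at 25 °C, then filtration. Nonspecific binding was defined with 10 μM serotonin.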

Mus musculus [4] = assay: In vivo the ability to antagonize the apomorphine induced climbing response in mice after peroral administration; type: functional; conditions: po; how it was run: as §1
Mus musculus [5] = assay: Tested in vivo for their ability to antagonize the apomorphine induced stereotypy response in mice after peroral administration; type: functional; conditions: po; how it was run: as §1
Mus musculus [6] = assay: Tested in vivo for their ability to induction of catalepsy in mice after peroral administration; type: functional; conditions: po
How it was run: (§2)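 Catalepsy induction was tested in male CD-1 mice (20–25 g). Drug was given in 0.5% methyl cellulose vehicle at 0.5–2.0 mL/100 g. ED50 by Litchfield–Wilcoxon.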

Mus musculus [7] = assay: Tested in vivo for their ability to antagonize the apomorphine induced stereotypy response in mice; type: functional; how it was run: as §1
Mus musculus [8] = assay: Tested in vivo for their ability to induction of catalepsy in mice; type: functional; how it was run: as §2

Compound	ED50 (Mus musculus [1]; Mus musculus, read-out: ED50)	IC50 [2]	IC50 [3]	ED50 (Mus musculus [4])	ED50 (Mus musculus [5])	ED50 (Mus musculus [6])	ED50 (Mus musculus [7])	ED50 (Mus musculus [8])	ED50 (Mus musculus [1])
O=C1c2ccccc2C(=O)N1CCCCN1CCN(c2nsc3ccccc23)CC1	6.2 mg/kg	7.6 nM	0.19 nM	–	–	–	–	–	–
O=c1c2ccccc2nnn1CCCCN1CCN(c2nsc3ccccc23)CC1	–	2.9 nM	1.7 nM	19.1 mg/kg	57.8 mg/kg	252 mg/kg	–	–	–
O=c1c2ccccc2ncn1CCCCN1CCN(c2nsc3ccccc23)CC1	–	2.3 nM	0.59 nM	6.2 mg/kg	–	–	–	–	–
O=c1c2ccccc2[nH]n1CCCCN1CCN(c2nsc3ccccc23)CC1	–	150 nM	350 nM	> 25 mg/kg	–	–	–	–	–
O=c1c2ccccc2sn1CCCCN1CCN(c2nsc3ccccc23)CC1	–	140 nM	120 nM	> 25 mg/kg	–	–	–	–	–
O=C1c2ccccc2CCCN1CCCCN1CCN(c2nsc3ccccc23)CC1	> 25 mg/kg	4.2 nM	4.1 nM	–	–	–	–	–	–
O=C1c2ccccc2CN1CCCCN1CCN(c2nsc3ccccc23)CC1	6.3 mg/kg	5.1 nM	7 nM	–	–	–	24.7 mg/kg	> 360 mg/kg	–
Cc1nn(CCCCN2CCN(c3nsc4ccccc34)CC2)c(=O)c2ccccc12	–	0.84 nM	3.4 nM	30.4 mg/kg	–	–	–	–	–
O=C1Cc2ccccc2C(=O)N1CCCCN1CCN(c2nsc3ccccc23)CC1	12.2 mg/kg	4.7 nM	1.8 nM	–	–	–	40.3 mg/kg	133 mg/kg	–
CCOC(=O)n1c2ccccc2c(=O)n1CCCCN1CCN(c2nsc3ccccc23)CC1	> 25 mg/kg	7.9 nM	33 nM	–	–	–	–	–	–
O=c1[nH]n(CCCCN2CCN(c3nsc4ccccc34)CC2)c(=O)c2ccccc12	–	76 nM	2.6 nM	> 25 mg/kg	–	–	–	–	–
O=c1c2ccccc2cnn1CCCCN1CCN(c2nsc3ccccc23)CC1	–	1.8 nM	10 nM	9.5 mg/kg	29.8 mg/kg	70.4 mg/kg	–	–	–
O=C1c2ccccc2CCN1CCCCN1CCN(c2nsc3ccccc23)CC1	16.4 mg/kg	1.9 nM	0.64 nM	–	–	–	–	–	–
O=C1c2ccccc2S(=O)(=O)N1CCCCN1CCN(c2nsc3ccccc23)CC1	–	1.1 nM	0.4 nM	48.7 mg/kg	–	–	–	–	–
O=C1C2CCCCC2C=NN1CCCCN1CCN(c2nsc3ccccc23)CC1 (stereo in doubt; 52)	–	0.76 nM	0.82 nM	–	–	–	–	–	16.2 mg/kg
O=C1C2CCCCC2C=NN1CCCCN1CCN(c2nsc3ccccc23)CC1 (stereo in doubt; 53)	25 mg/kg	0.38 nM	0.021 nM	–	–	–	–	–	–
O=C(CCCN1CCC(O)(c2ccc(Cl)cc2)CC1)c1ccc(F)cc1 [HALOPERIDOL]	–	–	–	–	–	–	0.9 mg/kg	3 mg/kg	–
